Data taken from PubChem BioAssay.
Calls of active or inactive are those of the source.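 How the source made its calls, unless noted: active means inhibition of the reporter signal at or above 50%; inactive means inhibition below 50%.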

What was measured:
[1] = inhibitors of TNFa-induced NFkB p65 translocation, primary screen, imaging, HUVEC, MLSMR starter and 10KST1 sets (AID 438;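 active means inhibition above 20% together with a positive visual image hit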;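 further: compound added about 3h40 before a 20 min TNFalpha stimulation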;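 on inhibition: signal is the nuclear over cytoplasmic p65 intensity ratio per well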); details: HUVEC TNFa-induced p65 nuclear translocation; cell count: measured here: nuclei count (cytotoxicity indicator), at 2.08 µM; inhibition: at 2 µM, stronger effect = higher value, 0% TNFa-plus-vehicle, 100% no-TNFa wells
[2] = inhibitors of mutant huntingtin aggregation, primary screen, imaging, exon1htt(103Q)mCFP cells, high-content imaging (AID 483;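 active means visual image review flags a hit and inhibition of aggregation exceeds 20%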;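 further: compound exposure lasted 3 days before fixation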;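 on nuclei count: percent of the per-plate median nuclei count of sample wells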); details: exon1htt(103Q)mCFP cell line, aggregate imaging, at 2 µM; inhibition of aggregation: stronger effect = higher value; nuclei count: measured here: cell count, toxicity
[3] = inhibitors of E-selectin induction by TNFa, primary screen, imaging, HUVEC, immunofluorescence, MLSMR starter and 10KST1 sets (AID 487;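 active means visually confirmed hit in the image check and inhibition above 20%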;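 on inhibition: signal is fraction of cell area covered by stained E-selectin grains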;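 on nuclei count: 100% = median nuclei count of all wells on the same plate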); details: HUVEC TNFalpha-induced E-selectin immunofluorescence imaging, at 2 µM; inhibition: stronger effect = higher value; nuclei count: measured here: cell number, toxicity
[4] = target: Voltage-gated potassium channel subunit beta-2 (Rattus norvegicus) (UniProt P62483); assay: KvBeta enzyme negative modulators, primary screen, biochemical, NADPH fluorescence (AID 622;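 active means fluorescence slope higher than the sample average by over 3 SD, cut at about -0.22 in these data, passing the limit was not always enough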;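 further: slope of raw intensity against log time taken from 70 to 1610 s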); details: recombinant KvBeta, 4-cyanobenzaldehyde reduction, at 10 µM, stronger effect = higher value
Chain of Voltage-gated potassium channel subunit beta-2 (Rattus norvegicus) (P62483 whole entry, looked up): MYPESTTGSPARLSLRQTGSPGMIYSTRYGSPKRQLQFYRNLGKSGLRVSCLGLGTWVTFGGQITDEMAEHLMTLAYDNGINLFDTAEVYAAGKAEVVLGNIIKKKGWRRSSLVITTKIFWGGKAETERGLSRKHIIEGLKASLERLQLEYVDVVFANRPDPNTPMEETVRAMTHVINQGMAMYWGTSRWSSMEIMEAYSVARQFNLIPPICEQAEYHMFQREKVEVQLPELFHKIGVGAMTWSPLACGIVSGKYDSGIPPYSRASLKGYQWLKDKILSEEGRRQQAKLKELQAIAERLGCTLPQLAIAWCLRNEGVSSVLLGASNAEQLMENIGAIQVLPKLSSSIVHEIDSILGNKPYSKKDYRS

[5] = target: Voltage-gated potassium channel subunit beta-2 (Rattus norvegicus) (UniProt P62483); assay: KvBeta positive modulators, primary screen, biochemical, NADPH fluorescence (AID 623;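 active means NADPH fluorescence slope more negative than the mean of all samples by about 3 SD, 99.7% confidence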;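 further: fluorescence intensity change per second fitted from 20 to 320 s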); details: Recombinant KvBeta, NADPH fluorescence decrease slope, 10 min; at 10 µM; stronger effect = lower value
[6] = target: Muscarinic acetylcholine receptor M4 (Homo sapiens) (UniProt P08173); assay: compounds altering M4/GIRK thallium flux, either direction, primary screen, M4 allosteric agonist project, cell-based, HEK293 M4/GIRK, BTC-AM (AID 625;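 active means fluorescence slope after compound addition differing from the mean of all tested samples at 99.7% confidence, mostly higher but some lower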;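 further: thallium influx through GIRK channels coupled to M4 in HEK293 cells with BTC-AM dye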); details: at 10 µM, actives lie on both sides
Chain of Muscarinic acetylcholine receptor M4 (Homo sapiens) (P08173 whole entry, looked up): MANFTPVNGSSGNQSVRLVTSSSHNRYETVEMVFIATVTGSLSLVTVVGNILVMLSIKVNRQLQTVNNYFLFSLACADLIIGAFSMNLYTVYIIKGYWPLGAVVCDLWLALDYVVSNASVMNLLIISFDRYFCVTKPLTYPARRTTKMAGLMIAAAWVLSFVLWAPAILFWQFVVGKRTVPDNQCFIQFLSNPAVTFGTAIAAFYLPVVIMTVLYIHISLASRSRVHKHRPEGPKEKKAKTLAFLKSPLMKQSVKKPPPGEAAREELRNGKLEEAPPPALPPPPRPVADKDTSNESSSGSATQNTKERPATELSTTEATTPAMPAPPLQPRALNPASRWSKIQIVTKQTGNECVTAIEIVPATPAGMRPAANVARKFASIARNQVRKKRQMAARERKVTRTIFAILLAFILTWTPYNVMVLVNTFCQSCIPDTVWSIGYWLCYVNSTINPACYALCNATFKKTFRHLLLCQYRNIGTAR
Method in brief: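 Assay system: HEK293 cells with M4 receptor and GIRK channels / Controls: carbachol and DMSO controls / Schedule: 1 h dye loading, 2 min kinetic read / Technique: kinetic fluorescence with BTC-AM dye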

[7] = inhibitors of Sendai virus-induced IRF3 signaling, primary screen, TLR/RLR signaling modifier project, cell-based, Sendai virus stimulus, luciferase, 10K MLSCN set (AID 602276;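 active means inhibition at or above 50% at 10 µM; inactive means inhibition below 50%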;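 further: firefly luciferase from ISG56 promoter only with Renilla not read in this screen; 0% = Sendai virus plus DMSO and 100% = medium plus DMSO without virus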); details: HEK293 RL24 IRF3 luciferase reporter, at 10 µM, stronger effect = higher value
[8] = inhibitors of poly I:C-induced TLR3 signaling, primary screen, cell-based, poly I:C stimulus, luciferase, 10K MLSCN set (AID 602277); details: HEK293-TLR3 RL24 IRF3 luciferase reporter, at 10 µM, stronger effect = higher value

SMILES	cell count [1]	inhibition [1]	inhibition of aggregation [2]	nuclei count [2] [%]	inhibition [3]	nuclei count [3] [%]	fluorescence slope [4]	NADPH fluorescence slope [5]	fluorescence slope [6]	inhibition [7]	inhibition [8]
CN1CCN(C(=O)CCC(=O)c2ccc(F)cc2)CC1	478	3.9% (inactive)	-7.4% (inactive)	122	-2.6% (inactive)	97.1	-0.444 (inactive)	5.6e-05 (inactive)	0.00581 (inactive)	5.42% (inactive)	11.9% (inactive)
CCc1cc2ccc(C)cc2nc1SCC(=O)N1CCN(C(=O)c2ccco2)CC1	431	4.8% (inactive)	15.4% (inactive)	106	-49.1% (inactive)	119	-0.504 (inactive)	-0.000145 (inactive)	0.00487 (inactive)	11.9% (inactive)	5.95% (inactive)
c1ccc(Cn2nnc3c(N4CCC5(CC4)OCCO5)ncnc32)cc1	382	-1.3% (inactive)	0.3% (inactive)	103	-346% (inactive)	144	-0.522 (inactive)	-5.2e-05 (inactive)	0.00535 (inactive)	3.41% (inactive)	6.57% (inactive)
CC(C)CN1C(=O)c2ccc(C(=O)Nc3nccs3)cc2C1=O	513	8.1% (inactive)	-20.1% (inactive)	120	-335% (inactive)	137	-0.586 (inactive)	-2.9e-06 (inactive)	0.00611 (inactive)	13.3% (inactive)	5.57% (inactive)
CCc1cc(C)cc(OCCNC(=O)c2ncn[nH]2)c1	473	3% (inactive)	3.2% (inactive)	93.5	31.1% (inactive)	88.4	-0.592 (inactive)	-1.9e-06 (inactive)	0.00585 (inactive)	12% (inactive)	18.1% (inactive)
COc1cccc(OC)c1C(=O)n1nc(C)cc1C	489	-18.1% (inactive)	-12.3% (inactive)	99.8	-10.8% (inactive)	95.6	-0.591 (inactive)	-3.7e-05 (inactive)	0.00413 (inactive)	14.5% (inactive)	4.66% (inactive)
COc1ccc(-c2cc(C(=O)NCc3ccc(Cl)cc3)no2)cc1OC	358	-2.5% (inactive)	-5.6% (inactive)	106	41% (inactive)	106	-0.19 (inactive)	-1.3e-05 (inactive)	0.00727 (inactive)	14.3% (inactive)	-8.76% (inactive)
CCCn1c(SCC(=O)N2CCCc3ccccc32)nnc1-c1ccccn1	471	-0.8% (inactive)	-0.4% (inactive)	100	-20.1% (inactive)	113	-0.59 (inactive)	-6.6e-06 (inactive)	0.00584 (inactive)	20.3% (inactive)	20% (inactive)
Nc1nonc1C(=O)NCCNCc1cc(Br)ccc1OCc1ccccc1F	422	-2.4% (inactive)	18.5% (inactive)	89.6	-4.2% (inactive)	123	-0.574 (inactive)	-3.2e-05 (inactive)	0.00396 (inactive)	-2.45% (inactive)	-30.4% (inactive)
Cn1cccc1-c1cc(C(=O)O)[nH]n1	825	-8.7% (inactive)	7.8% (inactive)	56.8	-57.9% (inactive)	139	-0.465 (inactive)	-0.000188 (inactive)	0.00382 (inactive)	15.5% (inactive)	15.9% (inactive)
COc1cccc(CNC(=O)C2CCN(c3cnccn3)CC2)c1	399	-8.4% (inactive)	17.9% (inactive)	98.8	-82.7% (inactive)	86.8	-0.548 (inactive)	5.8e-06 (inactive)	0.00424 (inactive)	18.8% (inactive)	18.1% (inactive)
O=C(NCc1ccccn1)Nc1ccc2c(c1)OCO2	415	-12.8% (inactive)	-6.8% (inactive)	100	3.1% (inactive)	92.3	-0.459 (inactive)	-1.3e-06 (inactive)	0.00592 (inactive)	10.3% (inactive)	99.1% (active)
Cc1cc(C(=O)O)ccc1-n1c(C)ccc1C	332	-3.7% (inactive)	0.1% (inactive)	106	-88.3% (inactive)	118	-0.554 (inactive)	-3.5e-05 (inactive)	0.00607 (inactive)	14.8% (inactive)	20% (inactive)
Cn1c(=O)c2c(nc(SCCCO)n2Cc2ccccc2Cl)n(C)c1=O	531	7.2% (inactive)	-0.4% (inactive)	96	41% (inactive)	92.6	-0.424 (inactive)	3e-05 (inactive)	0.00759 (inactive)	7.16% (inactive)	22.9% (inactive)
CCC(=NC(C)c1ccccc1)c1c(O)n(C)c(=O)n(C)c1=O (centres undefined)	287	9.3% (inactive)	3.2% (inactive)	72.1	-50.4% (inactive)	133	-0.518 (inactive)	-0.000132 (inactive)	0.00372 (inactive)	8.09% (inactive)	-40% (inactive)
Cc1ccc2ncnc(NCCCN3CCOCC3)c2c1	339	-0.6% (inactive)	4.8% (inactive)	101	-25.5% (inactive)	115	-0.484 (inactive)	-0.000336 (inactive)	0.00376 (inactive)	-18.7% (inactive)	-21.1% (inactive)
COc1cc2c(cc1OC)CN(Cc1nc3ccsc3c(=O)[nH]1)CC2	335	-6.2% (inactive)	26.3% (inactive)	93	-5.2% (inactive)	110	-0.579 (inactive)	-3.9e-05 (inactive)	0.0061 (inactive)	24.1% (inactive)	41.1% (inactive)
O=S(=O)(NCCCCCNS(=O)(=O)c1ccccc1)c1ccccc1	468	4.3% (inactive)	-5% (inactive)	104	-56.2% (inactive)	142	-0.547 (inactive)	-3.3e-05 (inactive)	0.00488 (inactive)	20.2% (inactive)	22.6% (inactive)
Nc1nnc(SCC(=O)N2CCN(c3ccccc3)CC2)n1-c1ccccc1	774	-11.4% (inactive)	2% (inactive)	99.4	-82% (inactive)	111	-0.572 (inactive)	-3.7e-05 (inactive)	0.00636 (inactive)	10.7% (inactive)	21.1% (inactive)
